Measured values published in ChEMBL document CHEMBL3813669, “Synthesis and in vitro evaluation of hydrazinyl phthalazines against malaria parasite, Plasmodium falciparum” (Bioorg Med Chem Lett, 2016).
The source made the active and inactive calls. The calls are words filed in the database; no cut-off is given here.

Assays:
[1] = test system: Plasmodium falciparum; assay: Antiplasmodial activity against Plasmodium falciparum 3D7 infected in human RBCs assessed as inhibition of trophozoite to schizont stage transition at 0.25 to 4 times IC50 measured after 12 hrs by flow cytometric analysis; assay type: functional, organism-based
Outline: (§1)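 Synchronised 3D7 cultures received compound at ring (2-4 h), trophozoite (24-26 h) or schizont (36-38 h) stage. Dosing was 4×, 2×, 1× and 0.25× the IC50 estimated from the 3D7 dose-response. Samples were harvested about 12 h later, and stage progression and morphology were monitored by flow cytometry and microscopy.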

[2] = test system: Plasmodium falciparum; assay: Antiplasmodial activity against Plasmodium falciparum 3D7 infected in human RBCs assessed as inhibition of ring to trophozoite stage transition at 0.25 to 4 times IC50 measured after 12 hrs by flow cytometric analysis; assay type: functional, organism-based; outline: as §1
[3] = test system: Plasmodium falciparum; assay: Antiplasmodial activity against Plasmodium falciparum 3D7 trophozoite stage infected in human RBCs assessed as reduction in parasitemia after 48 hrs by Hoechst-3342 staining based flow cytometric analysis; assay type: functional, organism-based; conditions: 3D7, 48 h
Outline: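 Trophozoite-stage 3D7 parasites (~24–26 hpi) were exposed to 1.6 μM to 100 μM compound for 48 h, with DMSO-treated parasites as negative control and chloroquine as positive control. Parasitemia was read by flow cytometry, and IC50 was estimated from the concentration series.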

[4] = test system: MDCK; assay: Cytotoxicity against MDCK cells assessed as cell viability measured after overnight incubation by MTT assay; assay type: cell-based; conditions: Canis lupus familiaris
Outline: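 MDCK cells were tested by MTT viability assay at compound concentrations up to 200 μM, alongside controls.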

[5] = test system: Plasmodium falciparum; assay: Antiplasmodial activity against chloroquine-resistant Plasmodium falciparum K1 infected in human RBCs assessed as reduction in parasitemia after 48 hrs by Hoechst-3342 staining based flow cytometric analysis; assay type: functional, organism-based; conditions: K1, 48 h
Outline: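 The K1 strain was screened across a 0–100 μM compound range alongside 3D7, and IC50 values were derived from parasitemia. Giemsa-stained smears from representative experiments were also examined by microscopy for parasite phenotype.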

[6] = test system: Plasmodium falciparum; assay: Antiplasmodial activity against Plasmodium falciparum 3D7 infected in human RBCs assessed as inhibition of schizont to ring stage transition at 4 times IC50 measured after 12 hrs by flow cytometric analysis; assay type: functional, organism-based; outline: as §1
[7] = Selectivity index, ratio of IC50 for MDCK cells to IC50 for Plasmodium falciparum 3D7
Outline: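 Ratio computed as […]. The 3D7 IC50 came from trophozoite-stage parasites (~24-26 hpi) incubated 48 h with 1.6-100 μM compound, with DMSO and chloroquine controls. The MDCK IC50 came from the MTT assay tested up to 200 μM.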

[8] = test system: Plasmodium falciparum; assay: Antiplasmodial activity against Plasmodium falciparum 3D7 trophozoite stage infected in human RBCs assessed as reduction in parasitemia at 1 to 100 uM after 48 hrs by Hoechst-3342 staining based flow cytometric analysis; assay type: functional, organism-based
Outline: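 3D7 parasites at trophozoite stage (~30 hpi) were exposed to 1, 20 and 100 μM compound, with DMSO-treated negative control. Parasitemia was read by flow cytometry after 48 h.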

[9] = test system: Plasmodium falciparum; assay: Antiplasmodial activity against Plasmodium falciparum 3D7 infected in human RBCs assessed as inhibition of merozoite maturation at schizont stage at IC50 by Giemsa-staining based microscopic analysis; assay type: functional, organism-based
[10] = test system: Plasmodium falciparum; assay: Antiplasmodial activity against Plasmodium falciparum 3D7 infected in human RBCs assessed as inhibition of schizont to ring stage transition at 2 and 4 times IC50 measured after 12 hrs by flow cytometric analysis; assay type: functional, organism-based; outline: as §1
[11] = test system: Plasmodium falciparum; assay: Antiplasmodial activity against Plasmodium falciparum 3D7 infected in human RBCs assessed as inhibition of trophozoite to schizont stage transition at 2 and 4 times IC50 measured after 12 hrs by flow cytometric analysis; assay type: functional, organism-based; outline: as §1
[12] = test system: Plasmodium falciparum; assay: Antiplasmodial activity against Plasmodium falciparum 3D7 infected in human RBCs assessed as inhibition of ring to trophozoite stage transition at 4 times IC50 measured after 12 hrs by flow cytometric analysis; assay type: functional, organism-based; outline: as §1
[13] = test system: Plasmodium falciparum; assay: Antiplasmodial activity against Plasmodium falciparum 3D7 infected in human RBCs assessed as inhibition of schizont to ring stage transition at 1 to 4 times IC50 measured after 12 hrs by flow cytometric analysis; assay type: functional, organism-based; outline: as §1

Row | SMILES | inhibition [1] | inhibition [2] | IC50 [3] [µM] | IC50 [4] [µM] | IC50 [5] [nM] | Ratio IC50 [7] | inhibition [8] | inhibition [10] | also measured
1 | C(=N\Nc1nncc2ccccc12)/c1c[nH]c2ccccc12 | inactive | inactive | 13.7 | > 200 | 6660 | 14.56 |  |  | inhibition [6]: Active
2 | Cc1cc(/C=N/Nc2nncc3ccccc23)c([N+](=O)[O-])cc1C |  |  |  |  |  |  | Active |  | 
3 | C(=N\Nc1nncc2ccccc12)/c1ccc2c(c1)CCO2 |  |  |  |  |  |  | Active |  | 
4 | Oc1ccc(Cl)cc1/C=N\Nc1nncc2ccccc12 | inactive | inactive | 1.65 | > 100 | 1690 | 60.75 |  | Active | inhibition [9]: Active
5 | C(=N\Nc1nncc2ccccc12)/c1c(-c2ccccc2)[nH]c2ccccc12 |  | inactive | 3.49 | > 200 | 2430 | 57.31 |  | Active | inhibition [11]: Active
6 | C(=N\Nc1nncc2ccccc12)/C1CC1 |  |  |  |  |  |  | Active |  | 
7 | O=c1cc(/C=N/Nc2nncc3ccccc23)oc2ccccc12 |  |  |  |  |  |  | Active |  | 
8 | Cc1[nH]c2ccccc2c1/C=N/Nc1nncc2ccccc12 |  |  | 12.2 | > 200 | 5980 | 16.42 |  | Active | inhibition [12]: Active; inhibition [11]: Active
9 | CS(=O)(=O)c1ccc(/C=N/Nc2nncc3ccccc23)cc1 |  |  |  |  |  |  | Active |  | 
10 | Cn1ccnc1/C=N/Nc1nncc2ccccc12 | inactive | inactive | 3.5 | > 200 | 2230 | 57.22 |  |  | inhibition [9]: Active; inhibition [13]: Active
